# Data as given in ChEMBL document CHEMBL1123434, “Thiazole-4-carboxamide adenine dinucleotide (TAD). Analogues stable to phosphodiesterase hydrolysis” (J Med Chem, 1986).
# Columns and labels:
# snake = experiment: Compound was tested for its degradation by venom phosphodiesterase; type: functional
# Summary of the method: (§1)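 Dinucleotide incubated as substrate at 7.5 mM in 0.03 M Tris-MgCl2, pH 7.6, for 30 min with enzyme: line 1, partially purified TAD-phosphodiesterase from colon-38 carcinoma cells; line 2, snake venom phosphodiesterase. Degradation quantified by HPLC as AMP or TRMP formed, or parent dinucleotide lost, depending on substrate. Expressed relative to TAD hydrolysis set at 100%.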
# P388 [1] = experiment: The cytotoxic concentration against P388 leukemia cell; type: functional; details: Mus musculus, read-out: ID50 (the source's name)
# Mus musculus = organism: Mus musculus; experiment: Compound was tested for its degradation by TAD-phosphodiesterase; type: functional; summary of the method: as §1
# [2] = biological target: Inosine-5'-monophosphate dehydrogenase 2 (Mus musculus, UniProt P24547); experiment: Compound was tested for inhibitory activity against Inosine-5'-monophosphate dehydrogenase, the type of inhibition in not competitive
# Summary of the method: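 Partially purified IMP dehydrogenase; kinetics run at 3 inhibitor concentrations against 6 levels of substrate NAD or IMP (0.25, 0.5, 1, 2, 4 and 6 × Km). Inhibition type judged from these kinetics.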
# P388 [3] = experiment: The influence (2.5 uM) on Guanine nucleotide pools of Natural P388 sensitive cell lines measured as conc. of GMP; type: functional, Mus musculus
# Summary of the method: (§2)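 Log-phase P388/S (parental) or P388/R cells (TR-resistant, selected to grow in 1 mM TR) exposed 18 h to the stated concentration. Cells then washed in cold saline, extracted with cold 10% TCA and neutralized with tri-n-octylamine/freon. GMP, GDP and GTP quantified by SAX HPLC: 0.03 M ammonium phosphate pH 3.5, then gradient to 0.6 M, pH 3.8. Values as nmol/10^6 cells.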
# P388 [4] = experiment: The influence (5000 uM) on Guanine nucleotide pools of Natural P388 resistant cell lines measured as conc. of GMP; type: functional, Mus musculus; summary of the method: as §2
# P388 [5] = experiment: The influence (5 uM) on Guanine nucleotide pools of Natural P388 sensitive cell lines measured as conc. of GTP; type: functional, Mus musculus; summary of the method: as §2
# P388 [6] = experiment: The influence (2.5 uM) on Guanine nucleotide pools of Natural P388 sensitive cell lines measured as conc. of GDP; type: functional, Mus musculus; summary of the method: as §2
# P388 [7] = experiment: The influence (5 uM) on Guanine nucleotide pools of Natural P388 sensitive cell lines measured as conc. of GMP; type: functional, Mus musculus; summary of the method: as §2
# P388 [8] = experiment: The influence (2.5 uM) on Guanine nucleotide pools of Natural P388 resistant cell lines measured as conc. of GDP; type: functional, Mus musculus; summary of the method: as §2
# P388 [9] = experiment: The influence (2.5 uM) on Guanine nucleotide pools of Natural P388 sensitive cell lines measured as conc. of GTP; type: functional, Mus musculus; summary of the method: as §2
# P388 [10] = experiment: The influence (5000 uM) on Guanine nucleotide pools of Natural P388 resistant cell lines measured as conc. of GTP; type: functional, Mus musculus; summary of the method: as §2
# P388 [11] = experiment: The influence (5000 uM) on Guanine nucleotide pools of Natural P388 resistant cell lines measured as conc. of GDP; type: functional, Mus musculus; summary of the method: as §2
# P388 [12] = experiment: The influence (2.5 uM) on Guanine nucleotide pools of Natural P388 resistant cell lines measured as conc. of GMP; type: functional, Mus musculus; summary of the method: as §2
# P388 [13] = experiment: The influence (5 uM) on Guanine nucleotide pools of Natural P388 sensitive cell lines measured as conc. of GDP; type: functional, Mus musculus; summary of the method: as §2
# P388 [14] = experiment: The influence (2.5 uM) on Guanine nucleotide pools of Natural P388 resistant cell lines measured as conc. of GTP; type: functional, Mus musculus; summary of the method: as §2
# P388 [15] = experiment: The influence (50 uM) on Guanine nucleotide pools of Natural P388 sensitive cell lines measured as conc. of GMP; type: functional, Mus musculus; summary of the method: as §2
# P388 [16] = experiment: The influence (50 uM) on Guanine nucleotide pools of Natural P388 resistant cell lines measured as conc. of GMP; type: functional, Mus musculus; summary of the method: as §2
# P388 [17] = experiment: The influence (100 uM) on Guanine nucleotide pools of Natural P388 resistant cell lines measured as conc. of GDP; type: functional, Mus musculus; summary of the method: as §2
# P388 [18] = experiment: The influence (100 uM) on Guanine nucleotide pools of Natural P388 resistant cell lines measured as conc. of GTP; type: functional, Mus musculus; summary of the method: as §2
# P388 [19] = experiment: The influence (100 uM) on Guanine nucleotide pools of Natural P388 sensitive cell lines measured as conc. of GTP; type: functional, Mus musculus; summary of the method: as §2
# P388 [20] = experiment: The influence (50 uM) on Guanine nucleotide pools of Natural P388 resistant cell lines measured as conc. of GDP; type: functional, Mus musculus; summary of the method: as §2
# P388 [21] = experiment: The influence (50 uM) on Guanine nucleotide pools of Natural P388 sensitive cell lines measured as conc. of GDP; type: functional, Mus musculus; summary of the method: as §2
# P388 [22] = experiment: The influence (50 uM) on Guanine nucleotide pools of Natural P388 resistant cell lines measured as conc. of GTP; type: functional, Mus musculus; summary of the method: as §2
# P388 [23] = experiment: The influence (100 uM) on Guanine nucleotide pools of Natural P388 sensitive cell lines measured as conc. of GMP; type: functional, Mus musculus; summary of the method: as §2
# P388 [24] = experiment: The influence (100 uM) on Guanine nucleotide pools of Natural P388 sensitive cell lines measured as conc. of GDP; type: functional, Mus musculus; summary of the method: as §2
# P388 [25] = experiment: The influence (50 uM) on Guanine nucleotide pools of Natural P388 sensitive cell lines measured as conc. of GTP; type: functional, Mus musculus; summary of the method: as §2
# P388 [26] = experiment: The influence (100 uM) on Guanine nucleotide pools of Natural P388 resistant cell lines measured as conc. of GMP; type: functional, Mus musculus; summary of the method: as §2
# Chain of Inosine-5'-monophosphate dehydrogenase 2 (P24547 whole entry): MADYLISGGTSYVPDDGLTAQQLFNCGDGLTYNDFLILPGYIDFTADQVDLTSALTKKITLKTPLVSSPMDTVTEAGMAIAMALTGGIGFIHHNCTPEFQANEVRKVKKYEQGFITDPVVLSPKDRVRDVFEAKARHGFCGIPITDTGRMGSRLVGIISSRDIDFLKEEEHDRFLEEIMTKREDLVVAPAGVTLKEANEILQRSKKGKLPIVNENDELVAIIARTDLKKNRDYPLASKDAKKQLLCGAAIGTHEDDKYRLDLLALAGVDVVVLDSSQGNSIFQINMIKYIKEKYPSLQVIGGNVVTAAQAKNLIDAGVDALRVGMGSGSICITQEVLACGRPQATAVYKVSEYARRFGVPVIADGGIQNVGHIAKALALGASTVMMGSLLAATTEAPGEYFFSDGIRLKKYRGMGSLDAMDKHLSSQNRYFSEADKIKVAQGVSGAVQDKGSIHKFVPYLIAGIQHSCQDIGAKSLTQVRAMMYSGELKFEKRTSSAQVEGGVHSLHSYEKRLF
smiles,measurement,setting,value
NC(=O)c1csc([C@@H]2O[C@H](CCP(=O)(O)OP(=O)(O)OC[C@H]3O[C@@H](n4cnc5c(N)ncnc54)[C@H](O)[C@@H]3O)[C@@H](O)[C@H]2O)n1,hydrolysis relative to TAD,snake,27.2%
same,IC50,P388 [1],100 µM
same,hydrolysis relative to TAD,Mus musculus,10.4%
same,Ki,[2],1970 nM
NC(=O)c1csc([C@@H]2O[C@H](CO)[C@@H](O)[C@H]2O)n1 [TIAZOFURIN],Control,P388 [3],12%
same,Control,P388 [4],0%
same,Control,P388 [5],34%
same,Control,P388 [6],41%
same,Control,P388 [7],8%
same,Control,P388 [8],88%
same,Control,P388 [9],51%
same,Control,P388 [10],52%
same,Control,P388 [11],74%
same,Control,P388 [12],98%
same,Control,P388 [13],36%
same,Control,P388 [14],111%
NC(=O)c1csc([C@H]2O[C@@H](COP(=O)(O)OP(=O)(O)OC[C@H]3O[C@@H](n4cnc5c(N)ncnc54)[C@H](O)[C@@H]3O)[C@H](O)[C@@H]2O)n1,hydrolysis relative to TAD,snake,100%
same,IC50,P388 [1],2.1 µM
same,hydrolysis relative to TAD,Mus musculus,100%
same,Ki,[2],240 nM
NC(=O)c1csc([C@@H]2O[C@H](COP(=O)(O)CP(=O)(O)OC[C@@H]3O[C@H](n4cnc5c(N)ncnc54)[C@@H](O)[C@H]3O)[C@@H](O)[C@H]2O)n1,Control,P388 [15],14%
same,Control,P388 [16],3%
same,Control,P388 [17],34%
same,Control,P388 [18],8%
same,hydrolysis relative to TAD,snake,0%
same,Control,P388 [19],39%
same,Control,P388 [20],24%
same,Control,P388 [21],24%
same,Control,P388 [22],5%
same,IC50,P388 [1],45 µM
same,hydrolysis relative to TAD,Mus musculus,0%
same,Control,P388 [23],6%
same,Control,P388 [24],19%
same,Control,P388 [25],24%
same,Ki,[2],230 nM
same,Control,P388 [26],3%
NC(=O)c1csc([C@@H]2O[C@H](COP(=O)(O)OP(=O)(O)CC[C@H]3O[C@@H](n4cnc5c(N)ncnc54)[C@H](O)[C@@H]3O)[C@@H](O)[C@H]2O)n1,hydrolysis relative to TAD,snake,37.6%
same,IC50,P388 [1],2.8 µM
same,hydrolysis relative to TAD,Mus musculus,13%
